{"source": "ChEMBL document CHEMBL4371097", "about": "“Antibacterial Aromatic Polyketides Incorporating the Unusual Amino Acid Enduracididine” (J Nat Prod, 2019)", "key": {"[1]": {"tested_on": "Staphylococcus haemolyticus", "test": "Antibacterial activity against multidrug-resistant Staphylococcus haemolyticus isolate 1729 after 16 hrs by agar diffusion method", "type": "functional"}, "[2]": {"tested_on": "Staphylococcus haemolyticus", "test": "Antibacterial activity against Staphylococcus haemolyticus isolate 1730 after 16 hrs by agar diffusion method", "type": "functional"}, "[3]": {"tested_on": "Clostridioides difficile", "test": "Antibacterial activity against Clostridium difficile ATCC 17858 after 16 hrs by agar diffusion method", "type": "functional"}, "[4]": {"tested_on": "Staphylococcus aureus", "test": "Antibacterial activity against methicillin-resistant Staphylococcus aureus isolate 3864 after 16 hrs by agar diffusion method", "type": "functional"}, "[5]": {"tested_on": "Enterococcus faecium", "test": "Antibacterial activity against Enterococcus faecium isolate 568 after 16 hrs by agar diffusion method", "type": "functional"}, "[6]": {"tested_on": "Streptococcus pyogenes", "test": "Antibacterial activity against Streptococcus pyogenes isolate 49 after 16 hrs by agar diffusion method", "type": "functional"}, "[7]": {"tested_on": "Streptococcus pneumoniae", "test": "Antibacterial activity against Streptococcus pneumoniae ATCC BAA1407 after 16 hrs by agar diffusion method", "type": "functional"}, "[8]": {"tested_on": "Staphylococcus aureus", "test": "Antibacterial activity against multidrug-resistant Staphylococcus aureus isolate 3797 after 16 hrs by agar diffusion method", "type": "functional"}, "[9]": {"tested_on": "Enterococcus faecium", "test": "Antibacterial activity against Vancomycin A-inducible resistant Enterococcus faecium isolate 569 after 16 hrs by agar diffusion method", "type": "functional"}, "[10]": {"tested_on": "Streptococcus pneumoniae", "test": "Antibacterial activity against Streptococcus pneumoniae isolate 44 after 16 hrs by agar diffusion method", "type": "functional"}, "[11]": {"tested_on": "Cutibacterium acnes", "test": "Antibacterial activity against Propionibacterium acnes ATCC 25746 after 16 hrs by agar diffusion method", "type": "functional"}, "[12]": {"tested_on": "Staphylococcus intermedius", "test": "Antibacterial activity against Staphylococcus intermedius ATCC 29663 after 16 hrs by agar diffusion method", "type": "functional"}, "[13]": {"tested_on": "Staphylococcus aureus", "test": "Stimulation of protein synthesis in Staphylococcus aureus isolate 12ST assessed as increase in L-[3H]tryptophan incorporation preincubated for 5 mins followed by L-[3H]tryptophan addition and measured after 5 mins by liquid scintillation counting method", "type": "functional, organism-based", "summary_of_the_method": "(§1)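 S. aureus 12ST was grown overnight in 0.2× LB, diluted 200-fold and grown at 37 °C to OD600 0.2–0.25. 80 µL aliquots got medium or compound (added at 10× final) for 5 min at 37 °C. [5,6-3H]uridine 0.15 µCi or L-[5-3H]tryptophan 0.25 µCi was added for 5 min more. Samples were precipitated in ice-cold 5% TCA, filtered and scintillation-counted. DMSO ≤0.5% final.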"}, "[14]": {"test": "Growth inhibition of human PANC1 cells at 90 uM after 48 hrs by MTT assay relative to control", "type": "cell-based", "conditions": "PANC-1 cells, read-out: GI"}, "[15]": {"tested_on": "Staphylococcus aureus", "test": "microbe, parasite or virus in culture", "conditions": "ATCC 6538P, 16 h"}, "[16]": {"tested_on": "HEK293", "test": "Growth inhibition of HEK293 cells after 48 hrs by MTT assay", "type": "cell-based", "conditions": "Homo sapiens, HEK293, 48 h"}, "[17]": {"tested_on": "Staphylococcus aureus", "test": "Inhibition of DNA synthesis in Staphylococcus aureus isolate 12ST assessed as reduction in 5-[3H]thymidine incorporation preincubated for 5 mins followed by 5-[3H]thymidine addition and measured after 5 mins by liquid scintillation counting method", "type": "functional, organism-based", "summary_of_the_method": "(§2)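 S. aureus 12ST was grown overnight in 0.2× LB, diluted 200-fold, and grown at 37 °C to OD600 0.2–0.25. Aliquots were exposed to compound for 5 min at 37 °C (0.5% DMSO maximum final). Label was then added ([6-3H]thymidine 0.15 μCi/sample; D-[6-3H]glucosamine 0.4 μCi/sample) for 5 min at 37 °C. Samples were precipitated with ice-cold 5% TCA for ≥30 min, filtered, washed, and scintillation counted.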"}, "[18]": {"tested_on": "Candida albicans", "test": "Antifungal activity against Candida albicans after 16 hrs by agar diffusion method", "type": "functional, organism-based"}, "[19]": {"tested_on": "Staphylococcus aureus", "test": "Inhibition of cell wall synthesis in Staphylococcus aureus isolate 12ST assessed as reduction in [3H]glucosamine hydrochloride incorporation preincubated for 5 mins followed by [3H]glucosamine hydrochloride addition and measured after 5 mins by liquid scintillation counting method", "type": "functional, organism-based", "summary_of_the_method": "as §2"}, "[20]": {"tested_on": "Staphylococcus aureus", "test": "Bactericidal activity against Staphylococcus aureus isolate 3797 at 8 times MIC up to 2 to 4 hrs by time kill assay relative to control", "type": "functional"}, "[21]": {"tested_on": "Mycolicibacterium smegmatis", "test": "Antibacterial activity against Mycobacterium smegmatis after 16 hrs by agar diffusion method", "type": "functional, organism-based"}, "[22]": {"tested_on": "Staphylococcus aureus", "test": "Bactericidal activity against Staphylococcus aureus isolate 3797 up to 8 times MIC up to 24 hrs by time kill assay", "type": "functional, organism-based"}, "[23]": {"tested_on": "Staphylococcus aureus", "test": "Bactericidal activity against Staphylococcus aureus ATCC 6538P at 8 times MIC up to 2 to 4 hrs by time kill assay relative to control", "type": "functional"}, "[24]": {"tested_on": "Staphylococcus aureus", "test": "microbe, parasite or virus in culture", "conditions": "ATCC 29213, 16 h"}, "[25]": {"tested_on": "Staphylococcus aureus", "test": "Bactericidal activity against Staphylococcus aureus ATCC 6538P up to 8 times MIC up to 24 hrs by time kill assay", "type": "functional, organism-based"}, "[26]": {"tested_on": "Staphylococcus aureus", "test": "Inhibition of RNA synthesis in Staphylococcus aureus isolate 12ST assessed as reduction in [3H]uridine incorporation up to 60 ug/ml preincubated for 5 mins followed by [3H]uridine addition and measured after 5 mins by liquid scintillation counting method", "type": "functional, organism-based", "summary_of_the_method": "as §1"}, "[27]": {"tested_on": "Bacillus subtilis", "test": "Inhibition of cell wall synthesis in Bacillus subtilis BAU102 assessed as induction of beta-galactosidase activity preincubated for 120 mins followed by beta-galactosidase chromogenic substrate addition", "type": "functional, organism-based"}}, "note": "Active and inactive are the calls of the source. No cut-off for these calls is given here.", "data": [{"molecule": "GENTAMICIN", "values": [{"measurement": "MIC", "setting": "[1]", "value": "> 128", "unit": "µg/mL"}, {"measurement": "MIC", "setting": "[2]", "value": "> 128", "unit": "µg/mL"}, {"measurement": "MIC", "setting": "[3]", "value": 128, "unit": "µg/mL"}, {"measurement": "MIC", "setting": "[4]", "value": "> 128", "unit": "µg/mL"}, {"measurement": "MIC", "setting": "[5]", "value": 32, "unit": "µg/mL"}, {"measurement": "MIC", "setting": "[6]", "value": 16, "unit": "µg/mL"}, {"measurement": "MIC", "setting": "[7]", "value": 64, "unit": "µg/mL"}, {"measurement": "MIC", "setting": "[8]", "value": 64, "unit": "µg/mL"}, {"measurement": "MIC", "setting": "[9]", "value": 16, "unit": "µg/mL"}, {"measurement": "MIC", "setting": "[10]", "value": 8, "unit": "µg/mL"}, {"measurement": "MIC", "setting": "[11]", "value": 2, "unit": "µg/mL"}, {"measurement": "MIC", "setting": "[12]; NCTC 11048", "value": "< 0.125", "unit": "µg/mL"}]}, {"molecule": "COc1c(OC)c2c(=O)c3cc(C)n(C(CC4CN(C)C(=N)N4)C(=O)O)c(=O)c3c(=O)c2c2cc3c(=O)c4cc(O)cc(O)c4c(=O)c3c(OC)c12", "note": "(stereo unspecified)", "values": [{"measurement": "MIC", "setting": "[1]; isolate 1729, 16 h", "value": 0.015, "unit": "µg/mL"}, {"measurement": "MIC", "setting": "[2]; isolate 1730, 16 h", "value": 0.03, "unit": "µg/mL"}, {"measurement": "Activity", "setting": "[13]", "value": "Active"}, {"measurement": "MIC", "setting": "[3]; ATCC 17858, 16 h", "value": 2, "unit": "µg/mL"}, {"measurement": "MIC", "setting": "[4]; isolate 3864, 16 h", "value": 0.03, "unit": "µg/mL"}, {"measurement": "MIC", "setting": "[5]; isolate 568, 16 h", "value": 4, "unit": "µg/mL"}, {"measurement": "MIC", "setting": "[6]; isolate 49, 16 h", "value": 0.5, "unit": "µg/mL"}, {"measurement": "inhibition at 48 h, 90 µM", "setting": "[14]", "value": 20, "unit": "%"}, {"measurement": "MIC", "setting": "[15]", "value": 0.004, "unit": "µg/mL"}, {"measurement": "IC50", "setting": "[16]", "value": 55, "unit": "µM"}, {"measurement": "IC50", "setting": "[17]", "value": 2, "unit": "µg/mL"}, {"measurement": "inhibition", "setting": "[17]", "value": "Dose-dependent effect"}, {"measurement": "Activity", "setting": "[18]", "value": "inactive"}, {"measurement": "IC50", "setting": "[19]", "value": 5, "unit": "µg/mL"}, {"measurement": "inhibition", "setting": "[19]", "value": "Dose-dependent effect"}, {"measurement": "Activity", "setting": "[20]", "value": ">99.9", "unit": "%"}, {"measurement": "Activity", "setting": "[21]", "value": "inactive"}, {"measurement": "MIC", "setting": "[7]; ATCC BAA1407, 16 h", "value": 0.25, "unit": "µg/mL"}, {"measurement": "MIC", "setting": "[8]; isolate 3797, 16 h", "value": 0.03, "unit": "µg/mL"}, {"measurement": "MIC", "setting": "[9]; isolate 569, 16 h", "value": 2, "unit": "µg/mL"}, {"measurement": "Activity", "setting": "[22]", "value": "inactive"}, {"measurement": "MIC", "setting": "[10]; isolate 44, 16 h", "value": 0.25, "unit": "µg/mL"}, {"measurement": "Activity", "setting": "[23]", "value": ">99.9", "unit": "%"}, {"measurement": "MIC", "setting": "[24]", "value": 0.0005, "unit": "µg/mL"}, {"measurement": "Activity", "setting": "[25]", "value": "inactive"}, {"measurement": "inhibition", "setting": "[26]", "value": "inactive"}, {"measurement": "MIC", "setting": "[11]; ATCC 25746, 16 h", "value": 0.25, "unit": "µg/mL"}, {"measurement": "inhibition", "setting": "[27]", "value": "Active"}, {"measurement": "MIC", "setting": "[12]; NCTC 11048, 16 h", "value": 0.007, "unit": "µg/mL"}]}, {"molecule": "CN[C@H](CC(C)C)C(=O)N[C@H]1C(=O)N[C@@H](CC(N)=O)C(=O)N[C@H]2C(=O)N[C@H]3C(=O)N[C@H](C(=O)N[C@H](C(=O)O)c4cc(O)cc(O)c4-c4cc3ccc4O)[C@H](O)c3ccc(c(Cl)c3)Oc3cc2cc(c3O[C@@H]2O[C@H](CO)[C@@H](O)[C@H](O)[C@H]2O[C@H]2C[C@](C)(N)[C@H](O)[C@H](C)O2)Oc2ccc(cc2Cl)[C@H]1O", "note": "[VANCOMYCIN]", "values": [{"measurement": "MIC", "setting": "[1]; isolate 1729, 16 h", "value": 2, "unit": "µg/mL"}, {"measurement": "MIC", "setting": "[2]; isolate 1730, 16 h", "value": 2, "unit": "µg/mL"}, {"measurement": "MIC", "setting": "[3]; ATCC 17858, 16 h", "value": 0.5, "unit": "µg/mL"}, {"measurement": "MIC", "setting": "[6]; isolate 49, 16 h", "value": 0.25, "unit": "µg/mL"}, {"measurement": "MIC", "setting": "[7]; ATCC BAA1407, 16 h", "value": 0.5, "unit": "µg/mL"}, {"measurement": "MIC", "setting": "[8]; isolate 3797, 16 h", "value": 8, "unit": "µg/mL"}, {"measurement": "MIC", "setting": "[9]; isolate 569, 16 h", "value": "> 128", "unit": "µg/mL"}, {"measurement": "MIC", "setting": "[10]; isolate 44, 16 h", "value": 0.125, "unit": "µg/mL"}, {"measurement": "MIC", "setting": "[11]; ATCC 25746, 16 h", "value": 0.25, "unit": "µg/mL"}, {"measurement": "MIC", "setting": "[12]; NCTC 11048, 16 h", "value": 1, "unit": "µg/mL"}]}]}
